Results: PMC2938439 (The Journal of Membrane Biology, 2010)
Peptide text beside a SMILES is read from it.

Key:
[1] = CD spectroscopy, peptide and LUVs in the same cuvette; assay type: physicochemical; conditions: for Θ222, same cell: pH 7.0, ~25°C, error est. 10%
Outline: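 Lipid dried from chloroform under nitrogen, then under vacuum overnight. It was hydrated in 10 mM potassium phosphate pH 7.0, vortexed, and extruded 10× under nitrogen through two stacked 0.1-μm polycarbonate filters to give LUVs. Peptide and vesicles shared one cuvette, 1-mm path. 10–30 scans, 190–260 nm, ~25°C. A vesicle-only spectrum was subtracted. Ellipticity was converted to per-residue values.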

[2] = CD spectroscopy, two-cuvette experiment; assay type: physicochemical; conditions: error est. 10%
Outline: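 Two-cuvette setup: test peptide solution in cell 1 and POPC LUV suspensions in cell 2, in the light path together. LUVs were extruded through 0.1-μm filters in 10 mM potassium phosphate pH 7.0. Peptide concentration was set by UV absorbance (tyrosine ε274nm 1,440 M−1 cm−1). 10–30 scans, 190–260 nm, 1-mm path, ~25°C. Ellipticity was expressed per residue.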

[3] = monomolecular, ref Scholtz et al. [1991]; cited from earlier work
[4] = CD of Annexin B12 in solution and bound to LUVs; assay type: physicochemical; conditions: bound to LUVs in the presence of Ca^2+

Molecule: CC(=O)N[C@@H](Cc1ccc(O)cc1)C(=O)N[C@@H](C)C(=O)N[C@@H](CCC(=O)O)C(=O)N[C@@H](C)C(=O)N[C@@H](C)C(=O)N[C@@H](CCCCN)C(=O)N[C@@H](C)C(=O)N[C@@H](C)C(=O)N[C@@H](CCC(=O)O)C(=O)N[C@@H](C)C(=O)N[C@@H](C)C(=O)N[C@@H](CCCCN)C(=O)N[C@@H](C)C(=O)N[C@@H](C)C(=O)N[C@@H](CCC(=O)O)C(=O)N[C@@H](C)C(=O)N[C@@H](C)C(=O)N[C@@H](CCCCN)C(=O)N[C@@H](C)C(=O)N[C@@H](C)C(=O)N[C@@H](CCC(=O)O)C(=O)N[C@@H](C)C(=O)N[C@@H](C)C(=O)N[C@@H](CCCCN)C(=O)N[C@@H](C)C(=O)N[C@@H](Cc1ccccc1)C(N)=O [Ac-Y(AEAAKA)4F-NH2] (Ac-YAEAAKAAEAAKAAEAAKAAEAAKAF-NH2)
- molar ellipticity of the peptide ([1]; 25°C, buffer with LUVs up to 7 mM, 40 μM peptide): −20(±0.5) × 10^3 deg cm^2 dmol^−1
- Θ222, same cell ([1]; +0.25 mM POPC LUVs in same cuvette, 40 μM peptide): −20,100 deg cm^2 dmol^−1
- Θ222, same cell ([1]; +3 mM POPC LUVs in same cuvette, 40 μM peptide): −19,800 deg cm^2 dmol^−1
- Θ222, same cell ([1]; +5 mM POPC LUVs in same cuvette, 40 μM peptide): −19,700 deg cm^2 dmol^−1
- Θ222, same cell ([1]; +7 mM POPC LUVs in same cuvette, 40 μM peptide): −19,700 deg cm^2 dmol^−1
- binding to POPC vesicles ([1]; same-cuvette versus two-cuvette CD spectra, LUVs up to 7 mM): does not bind to POPC vesicles
- Θ222, two cells ([2]; +3 mM POPC LUVs in separate cuvette, peptide in buffer (40 μM)): −20,100 deg cm^2 dmol^−1
- Θ222, two cells ([2]; +5 mM POPC LUVs in separate cuvette, peptide in buffer (40 μM)): −20,100 deg cm^2 dmol^−1
- Θ222, two cells ([2]; +7 mM POPC LUVs in separate cuvette, peptide in buffer (40 μM)): −19,900 deg cm^2 dmol^−1
- Θ222, two cells ([2]; no lipid, peptide in buffer (40 μM) in cell 1, ~25°C): −20,300 deg cm^2 dmol^−1
- α-helical content in buffer [3]: ~ 60%

B1: Annexin B12 (protein, UniProt P26256 1-316, looked up)
Annexin-B12: MVVQGTVKPHASFNSREDAETLRKAMKGIGTDEKSITHILATRSNAQRQQIKTDYTTLFGKHLEDELKSELSGNYEAAALALLRKPDEFLAEQLHAAMKGLGTDENALIDILCTQSNAQIHAIKAAFKLLYKEDLEKEIISETSGNFQRLLVSMLQGGRKEDEPVNAAHAAEDAAAIYQAGEGQIGTDESRFNAVLATRSYPQLHQIFHEYSKISNKTILQAIENEFSGDIKNGLLAIVKSVENRFAYFAERLHHAMKGLGTSDKTLIRILVSRSEIDLANIKETFQAMYGKSLYEFIADDCSGDYKDLLLQITGH
- CD spectrum, aqueous versus LUV-associated [4]: essentially the same CD spectrum
